Experimental data published in ChEMBL document CHEMBL4052825, “Identification of Novel Coumestan Derivatives as Polyketide Synthase 13 Inhibitors against Mycobacterium tuberculosis” (J Med Chem, 2018).
≈ marks a conversion by molar mass, not a printed value. Calls of active or inactive are those of the source. No cut-off for these calls is given here.

Columns and labels:
[1] = tested on: Mycobacterium tuberculosis H37Rv; assay: Inhibition of PKS13 in Mycobacterium tuberculosis H37Rv assessed as reduction in bacterial growth after […] by MABA
Vero = assay: Cytotoxicity against African green monkey Vero cells after 72 hrs by MABA; assay type: cell-based; conditions: Chlorocebus sabaeus
[2] = Selectivity index, ratio of IC50 for African green monkey Vero cells to MIC=<90 for Mycobacterium tuberculosis H37Rv; assay type: toxicity; conditions: read-out: Selectivity Index
Outline: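 Vero (African green monkey kidney) cytotoxicity IC50 by MABA, divided by the MABA MIC against M. tuberculosis H37Rv to give SI = IC50/MIC.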

[3] = tested on: Mycobacterium tuberculosis; assay: Antitubercular activity against Mycobacterium tuberculosis H37Rv infected in Balb/C mouse assessed as reduction in bacterial growth in mouse serum at 100 mg/kg, po administered via gavage after 30 to 120 mins by MABA; assay type: functional, organism-based
Outline: (§1)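 Oral serum inhibition titration. Six-week female BALB/c mice (20 g) gavaged with 100 mg/kg compound suspended in 0.5% carboxymethylcellulose. Isoniazid 10 mg/kg was the positive control and vehicle alone the negative control. Cardiac blood taken at 30, 60 and 120 min and serum separated. Serum two-fold serially diluted with 10^4 CFU M. tuberculosis H37Rv, incubated 7 days, read by MABA.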

MRC5 = assay: Cytotoxicity against human MRC5 cells after 48 hrs by CellTiter96 AQueous one solution assay; assay type: cell-based; conditions: MRC5, 48 h
Outline: (§2)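 Human cell cytotoxicity. QSG-7701 and HEK293 grown in DMEM; MRC-5 and HFL-1 grown in DMEM/F12. Both media carried 10% FBS with penicillin/streptomycin, 37°C, 5% CO2. Cells seeded at 5,000/well, incubated overnight, then exposed to compound for 48 h. CellTiter 96 AQueous One added for 1 h, absorbance read at 490 nm. IC50 is the mean of three independent experiments.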

HFL1 = assay: Cytotoxicity against HFL1 cells after 48 hrs by CellTiter96 AQueous one solution assay; assay type: cell-based; conditions: Homo sapiens, HFL1, 48 h; outline: as §2
[4] = Cytotoxicity against human QSG7701 cells after 48 hrs by CellTiter96 AQueous one solution assay; assay type: cell-based; conditions: QSG7701, 48 h; outline: as §2
HEK293 = assay: Cytotoxicity against human HEK293 cells after 48 hrs by CellTiter96 AQueous one solution assay; assay type: cell-based; conditions: HEK293, 48 h; outline: as §2
[5] = tested on: Mycobacterium tuberculosis; assay: Antitubercular activity against Mycobacterium tuberculosis H37Rv infected in Balb/C mouse assessed as reduction in bacterial growth in mouse serum at 100 mg/kg, po administered via gavage after 30 mins dose by MABA; assay type: functional, organism-based; outline: as §1
[6] = Metabolic stability in human liver microsomes assessed as parent compound remaining at 10 uM after 60 mins in presence of NADPH; assay type: ADME, microsome; conditions: read-out: Stability
[7] = Selectivity index, ratio of IC50 for human MRC5 cells to MIC=<90 for Mycobacterium tuberculosis H37Rv; assay type: toxicity; conditions: read-out: Selectivity Index
[8] = Selectivity index, ratio of IC50 for human HFL1 cells to MIC=<90 for Mycobacterium tuberculosis H37Rv; assay type: toxicity; conditions: read-out: Selectivity Index
[9] = Selectivity index, ratio of IC50 for human QSG7701 cells to MIC=<90 for Mycobacterium tuberculosis H37Rv; assay type: toxicity; conditions: read-out: Selectivity Index
[10] = Selectivity index, ratio of IC50 for human HEK293 cells to MIC=<90 for Mycobacterium tuberculosis H37Rv; assay type: toxicity; conditions: read-out: Selectivity Index
[11] = tested on: Mycobacterium tuberculosis; assay: Antitubercular activity against Mycobacterium tuberculosis by microdilution method; assay type: functional
Outline: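 Whole-cell MIC against M. tuberculosis strain H37Rv, measured by the microplate Alamar Blue assay (MABA) following a previously reported procedure; MIC values given in […].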

SMILES | MIC=<90 [1] | also measured
CCOC(=O)c1c(-c2ccc(F)cc2OC)oc2ccc(O)c(CN3CCCCC3)c12 | 8 µg/mL | –
CCOC(=O)c1c(-c2ccccc2)oc2ccc(O)c(CN3CCC(C)CC3)c12 | 2.5 µM | IC50 (Vero): 16 µg/mL (≈ 40.7 µM); selectivity ratio [2]: 16; Activity [3]: inactive
CCNC(=O)c1c(-c2ccccc2)oc2ccc(O)c(CN3CCCCC3)c12 | 4 µg/mL | –
CCOC(=O)c1c(-c2ccc(OC)cc2OC)oc2ccc(O)c(CN3CCCCC3)c12 | 16 µg/mL | –
CCOC(=O)c1c(-c2ccccc2)oc2ccc(O)c(CN3CCN(C)CC3)c12 | > 64 µg/mL | –
O=c1oc2ccccc2c2oc3ccc4c(c3c12)CN(C1CCCC1)CO4 | 0.5 µg/mL | IC50 (Vero): 0.5 µg/mL (≈ 1.38 µM); selectivity ratio [2]: 1
O=c1oc2ccccc2c2oc3ccc4c(c3c12)CN(CC1CC1)CO4 | 2 µg/mL | –
O=C(O)c1c(-c2ccccc2)oc2ccc(O)c(CN3CCCCC3)c12 | > 64 µg/mL | –
CCOC(=O)c1c(-c2ccccc2)oc2ccc(O)c(CN3CCCCC3)c12 | 2 µg/mL | –
CCOC(=O)c1c(-c2ccccc2)oc2ccc3c(c12)CN(C1CCCC1)CO3 | 2 µg/mL | –
O=c1oc2ccccc2c2oc3ccc(O)c(CN4CCCCC4)c3c12 | 0.125 to 0.25 µg/mL | IC50 (Vero): 4 µg/mL (≈ 11.4 µM); selectivity ratio [2]: 16 to 32; IC50 (MRC5): > 50 µg/mL; IC50 (HFL1): > 50 µg/mL; IC50 [4]: > 50 µg/mL; IC50 (HEK293): > 50 µg/mL; Activity [3]: Active; Activity [5]: Active; remaining at 1 h, 10 µM [6]: 14.5%; selectivity ratio [7]: > 100; selectivity ratio [8]: > 100; selectivity ratio [9]: > 100; selectivity ratio [10]: > 100
O=C(NC1CC1)c1c(-c2ccccc2)oc2ccc(O)c(CN3CCCCC3)c12 | 8 µg/mL | –
CCOC(=O)c1c(-c2ccccc2)oc2ccc(O)c(CN3CCC(CO)CC3)c12 | 16 µg/mL | –
O=c1oc2ccccc2c2oc3ccc4c(c3c12)CN(C1CCCCC1)CO4 | 16 µg/mL | –
CCOC(=O)c1c(-c2ccc(C(F)(F)F)cc2)oc2ccc(O)c(CN3CCCCC3)c12 | 8 µg/mL | –
CCOC(=O)c1c(-c2ccccc2)oc2ccc3c(c12)CN(CCC(C)C)CO3 | 4 µg/mL | –
COc1ccc2oc(=O)c3c(oc4ccc(O)c(CN5CCCCC5)c43)c2c1 | 4 µg/mL | –
CCOC(=O)c1c(-c2ccccc2)oc2ccc(O)cc12 | > 64 µg/mL | –
CCOC(=O)c1c(-c2ccccc2)oc2ccc3c(c12)CN(C1CC1)CO3 | 16 µg/mL | –
CCOC(=O)c1c(-c2ccccc2)oc2ccc(OC)c(CN3CCCCC3)c12 | 16 µg/mL | –
O=c1oc2cc(Cl)c(Cl)cc2c2oc3ccc4c(c3c12)CN(CC1CC1)CO4 | > 64 µg/mL | –
O=C(Nc1ccccc1)c1c(-c2ccccc2)oc2ccc(O)c(CN3CCCCC3)c12 | 8 µg/mL | –
CCOC(=O)c1c(-c2ccc(OC)cc2)oc2ccc(O)c(CN3CCCCC3)c12 | 16 µg/mL | –
O=C(NC12CC3CC(CC(C3)C1)C2)c1c(-c2ccccc2)oc2ccc(O)c(CN3CCCCC3)c12 | > 64 µg/mL | –
CCOC(=O)c1c(-c2ccc(Br)cc2OC)oc2ccc(O)c(CN3CCCCC3)c12 | > 64 µg/mL | –

SMILES | MIC=<90 [1] | also measured
O=c1oc2ccccc2c2oc3ccc(O)cc3c12 | > 64 µg/mL | –
CCOC(=O)c1c(-c2ccc(OC)cc2)oc2ccc3c(c12)CN(CC1CC1)CO3 | 2 µg/mL | –
O=c1oc2ccc(Cl)cc2c2oc3ccc4c(c3c12)CN(CC1CC1)CO4 | 16 µg/mL | –
O=c1oc2ccc(F)cc2c2oc3ccc4c(c3c12)CN(CC1CC1)CO4 | 16 µg/mL | –
O=c1oc2cc(F)ccc2c2oc3ccc(O)c(CN4CCCCC4)c3c12 | 1 µg/mL | IC50 (Vero): 8 µg/mL (≈ 21.8 µM); selectivity ratio [2]: 8
CCOC(=O)c1c(-c2cc(C)ccc2OC)oc2ccc3c(c12)CN(CC1CC1)CO3 | 8 µg/mL | –
O=C(NCc1ccccc1)c1c(-c2ccccc2)oc2ccc(O)c(CN3CCCCC3)c12 | 16 µg/mL | –
COC(=O)c1c(NC(=O)c2c(F)c(F)c(F)c(F)c2F)sc2c1CCCCC2 | – | MIC [11]: 1 µM (≈ 0.419 µg/mL)
Cc1ccc2oc(=O)c3c(oc4ccc(O)c(CN5CCCCC5)c43)c2c1 | 0.5 µg/mL | IC50 (Vero): 8 µg/mL (≈ 22 µM); selectivity ratio [2]: 16
CCOC(=O)c1c(-c2ccc(F)cc2)oc2ccc(O)c(CN3CCCCC3)c12 | 0.5 µg/mL | IC50 (Vero): 16 µg/mL (≈ 40.3 µM); selectivity ratio [2]: 32; Activity [3]: inactive
O=c1oc2cc(Br)ccc2c2oc3ccc(O)c(CN4CCCCC4)c3c12 | 1 µg/mL | IC50 (Vero): 8 µg/mL (≈ 18.7 µM); selectivity ratio [2]: 8
CCOC(=O)c1c(-c2ccccc2)oc2ccc(O)c(CN3CCCC3)c12 | 2 µg/mL | –
Cc1cc2oc(=O)c3c(oc4ccc5c(c43)CN(CC3CC3)CO5)c2cc1C | 8 µg/mL | –
COc1ccc2c(c1)oc(=O)c1c2oc2ccc3c(c21)CN(CC1CC1)CO3 | 2 µg/mL | –
CCOC(=O)c1c(NC(=O)c2c(F)c(F)c(F)c(F)c2F)sc(C(N)=O)c1C | – | MIC [11]: 0.5 µM (≈ 0.211 µg/mL)
CCOC(=O)c1c(-c2ccccc2)oc2ccc(O)c(CN3CCOCC3)c12 | > 64 µg/mL | –
CCOC(=O)c1c(-c2cc(C)c(C)cc2OC)oc2ccc(O)c(CN3CCCCC3)c12 | 4 µg/mL | –
CCOC(=O)c1c(-c2ccc(C)cc2)oc2ccc3c(c12)CN(CC1CC1)CO3 | 4 µg/mL | –
Cc1ccc2oc(=O)c3c(oc4ccc5c(c43)CN(CC3CC3)CO5)c2c1 | 4 µg/mL | –
CCOC(=O)c1c(-c2ccccc2)oc2ccc3c(c12)CN(CC1CC1)CO3 | 1 µg/mL | IC50 (Vero): 8 µg/mL (≈ 21.2 µM); selectivity ratio [2]: 8
COc1ccc2c(c1)oc(=O)c1c2oc2ccc(O)c(CN3CCCCC3)c21 | 0.25 µg/mL | IC50 (Vero): 4 µg/mL (≈ 10.5 µM); selectivity ratio [2]: 16; IC50 (MRC5): > 50 µg/mL; IC50 (HFL1): 50.2 µg/mL (≈ 132 µM); IC50 [4]: 38.8 µg/mL (≈ 102 µM); IC50 (HEK293): > 50 µg/mL; Activity [3]: Active; remaining at 1 h, 10 µM [6]: 45.5%; selectivity ratio [7]: > 100; selectivity ratio [8]: > 100; selectivity ratio [9]: > 100; selectivity ratio [10]: > 100
O=c1oc2ccc(Br)cc2c2oc3ccc4c(c3c12)CN(CC1CC1)CO4 | 8 µg/mL | –
COc1ccc2oc(=O)c3c(oc4ccc5c(c43)CN(CC3CC3)CO5)c2c1 | 16 µg/mL | –
CCCN(CCC)Cc1c(O)ccc2oc(-c3ccccc3)c(C(=O)OCC)c12 | 8 µg/mL | –
